The EternaBench riboswitch data

Tested on: MS2 coat protein
Test: apparent Kd, MS2 coat protein; higher = weaker binding; RNA-MaP array; FMN 200 µM where present
Outline: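 Designs were transcribed by stalled E. coli RNA polymerase on Illumina sequencing-chip clusters. They were titrated with SNAP-549-labelled MS2 coat protein from 0.7 or 1.5 nM, doubling to 3 µM, without and then with constant ligand. Buffer: 100 mM Tris-HCl pH 7.5, 80 mM KCl, 4 mM MgCl2, BSA, DTT, yeast tRNA, Tween-20. Green signal was normalised to red-channel RNA signal and control-cluster median Fmax. Apparent Kd is the median of filtered per-cluster binding-curve fits.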

[1] = designed as: ON switch for flavin mononucleotide, no ligand
[2] = ligand present: flavin mononucleotide, designed as: ON switch for flavin mononucleotide
[3] = designed as: OFF switch for flavin mononucleotide, no ligand
[4] = ligand present: flavin mononucleotide, designed as: OFF switch for flavin mononucleotide

Row | Sequence | apparent Kd [1] | apparent Kd [2] | apparent Kd [3] | apparent Kd [4]
1 | UCAUUUUCCACAGGAUAUAUUCAUAUACAGUUGUUUGGCUCUUACAUGUUAGUAGAAGGGUGCAACAUGAGGAUCACCCAUGUA | 0.362 µM | 0.186 µM | – | –
2 | CUUCAACAAGGAUAUGCCAUGGAUCGACACUGUUACGCGAAACAUGAGGAUCACCCAUGUAGAAGGUGUUGAGA | – | – | 0.0785 µM | 0.0962 µM
3 | CUGAUGUUAGGAUAUCAGGCGCCCGCCACUGGCAGGGCGCAUGAGAAGGGACAUGAGGAUCACCCAUGUAGUAA | – | – | 0.0275 µM | 0.0461 µM
4 | CUAUAUAAUACCUCAUGUACAUGAGGAUCACCCAUGUUAACUUAGGAUAUAUUUAUAUUAAUAGAGUAGAAGGAAGUACUAUUG | – | – | 0.0274 µM | 0.0212 µM
5 | UGAUAGGACAGAGGAUAUACGUGCUAGAGAUACUAGCAAAGUUUCUUGACAUGAGGAUCACCCAUGUAGAAGGCUGUCCUAUCU | – | – | 0.00574 µM | 0.0123 µM
6 | AUUUUGUGAGGAUAUUAGUUUUAUGAUUGGAGGAGUUUGGCUGAGAAGGCACAUGAGGAUCACCCAUGUAAAUC | – | – | 0.0353 µM | 0.0411 µM
7 | AUAAGCUCGUCAGGAUAUACGUCACUGUUUCGGCAGUGAGGUAUGAUCACAUGAGGAUCACCCAUGUAGAAGGGACGAGCUUAU | – | – | 0.00524 µM | 0.00829 µM
8 | AUAUGAAAGAUAGGAUAUACUGAGGUUGAAUGGGUAGAAGGAUCGAUAGUGGAGAAUACAUGAGGAUCACCCAUGUUGUGGAUU | 0.828 µM | 0.353 µM | – | –
9 | UCCUUGUCCUGAGGAUAUCCGCGGUUCCCAAAAGGAGAAGGCAGGACAUGAGGAUCACCCAUGUACCCAGAAAACGUACAGAGU | – | – | 0.0447 µM | 0.162 µM
10 | AAUUAAUUAAUACAUGAGGAUCACCCAUGUAAUUAUUAGAUCAAGGAUAUCAGCUCGUUUAGAGCUGAGAAGGUGAUCACAUGU | 0.373 µM | 0.109 µM | – | –
11 | GAGCGAAAGCUCAAUGUCGAUAGCAGAAGGACAUCCAACAACAUGAAAACAUGAGGAUCACCCAUGUAGGAUAUGCUAUCGACU | – | – | 0.0068 µM | 0.0074 µM
12 | UAAAUACAUGAGGAUCACCCAUGUCAGGAUAUAUUACGCCCGCCAAGCGAGCGCGUCUAUAGAAGGGACGGUGA | – | – | 0.0333 µM | 0.0332 µM
13 | UAUUCUUACGAAGGAUAUGGUUACAUGAGGAUCACCCAUGUAUGUAUAUUGAUCUAGUUUUUUAACCAGAAGGUCGUGAGUAUA | – | – | 0.0404 µM | 0.0542 µM
14 | AUCAGCUCGUGAGGAUAUACGUCACUGCGUCAGCAGUGUGGUAAGAUCACAUGAGGAUCACCCAUGUAGAAGGCACGAGCUGAU | – | – | 0.0662 µM | 0.837 µM
15 | UUGAAUCGAAACAUGAGGAUCACCCAUGUGUCGUAAUUGACAUAGGAUAUGUAUAUACUUUUAUAAUAGAAGGAUGACGAUACU | 0.00909 µM | 0.00794 µM | – | –
16 | GCCCUCGCUGAGGAUAUUAUCUGGUUCGAUUGAUAAGAAGGCAGUACAUGAGGAUCACCCAUGUGGUUCGUUCG | – | – | 0.0709 µM | 0.377 µM
17 | AGUAGUUCAGGAUAUGAUGUAUGUUACAUGAGGAUCACCCAUGUAGGUCCUGGAAAUGUAUCAGAAGGGAAUAUCU | – | – | 0.108 µM | 0.111 µM
18 | GUGUACAGAGGAUAUACUGGAGCAUGGAAACAUGCAACUUCACAUGAGGAUCACCCAUGUAGAAGGCUGUACAC | – | – | 0.0176 µM | 0.0684 µM
19 | CAGCUGAAUGUGAGGAUAUUACGAGCUUCGGCUCGUGAGAAGGCACAUGAGGAUCACCCAUGUCUCAACAGCUG | – | – | 0.0385 µM | 0.54 µM
20 | UGUCAGAUGGUAGGAUAUCCAUAUCGCGUGUCCCUUUCCUAACAUGAGGAUCACCCAUGUCGGUGGGAGAAGGGCCGUAUGGUG | – | – | 0.0132 µM | 0.0121 µM
21 | UAGUAGAUCCGAGGAUAUACAAUCCGGAAACGGUACAUGAGGAUCACCCAUGUAGAAGGCGGAUCUACAGGUACUAAAGUACCU | – | – | 0.00512 µM | 0.00793 µM
22 | AGUAACAGAGGAUAUACUAUUUUAUGUGUUUGUUGUUUUAAACAUGAGGAUCACCCAUGUAGAAGGCUGAAUAA | – | – | 0.0215 µM | 0.0241 µM
23 | UGUUGUUCAGGAUAUGGUGUGUUAUACAUGAGGAUCACCCAUGUGGGUCCUGAUUUGGCGUCAGAAGGGAAUGUUG | – | – | 0.486 µM | 0.406 µM
24 | GUCUCACAUGAGGAUCACCCAUGUGAGGAUAUGGAUUCGCUGGCCGUAGCCAGUGGAUCCAGAAGGCGCAUGAU | – | – | 0.0205 µM | 0.022 µM
25 | UAUAUAUAGUAAGGAUAUGUAUUUAUUUUAGAAACAGAAGGUACUGACAUGAGGAUCACCCAUGUUUUAGUGUGGGCAUGUAGA | – | – | 0.0963 µM | 0.152 µM
26 | UCAUGAAGGGCAGGAUAUGGACAUGAGGAUCACCCAUGUACAUGGGAUUAUAUACUAAAUUAAUACUAGAAGGGUUACAUAAAU | – | – | 0.0479 µM | 0.0231 µM
27 | ACAUGAGGAUCACCCAUGUGAUGAUCUUCCAUGUCAUAUUUCAGAAGGCACGCAUCUUUAAUGAGUGAGGAUAUGGAAUAUGCG | – | – | 0.674 µM | 0.41 µM
28 | GUCAGCUCGUGAGGAUAUACAACACUGCUUCGGCAGUGUAUUAAGAUCACAUGAGGAUCACCCAUGUAGAAGGCACGAGAUGAU | – | – | 0.0143 µM | 0.237 µM

Row | Sequence | apparent Kd [1] | apparent Kd [2] | apparent Kd [3] | apparent Kd [4]
29 | UUGCUCGUGUGAGGAUAUGCCGCCGUUUCGGCUGCAGAAGGUACUCUUGUACAUGAGGAUCACCCAUGUCUCUGUUGUUUCGUG | 0.049 µM | 0.0437 µM | – | –
30 | CGUCCUCUAGUUAGGAUAUUGUCUCGGAUACGAAACAAGAAGGGACAUGAGGAUCACCCAUGUAAUGAGGACGA | – | – | 0.0292 µM | 0.0282 µM
31 | ACGUGGCUGCCGCAGGAUAUACCCUGUUCCACAUGAGGAUCACCCAUGUUUACGAACUAUGAGAGGUAGAAGGGUGGAUGUCAUU | 0.0312 µM | 0.0139 µM | – | –
32 | GGUGCACGCACAGGAUAUCCGGCGGAGCUCGUCGGAGAAGGGUGACAUGAGGAUCACCCAUGUACGUGCAGCCAAGUUUGAGAG | 0.0669 µM | 0.0393 µM | – | –
33 | CGAAGAGGAAGUGAAAGGCGGGACAGAAGGGCACCGGGUCAGCGUCACAUGAGGAUCACCCAUGUGCAGGAUAUGUCGACCCAC | – | – | 0.00654 µM | 0.0304 µM
34 | CUCAUGUGAGGAUAUGUGAUCAACCUUCUGUAUAGAUGAUGACAGAAGGCACAUGAGGAUCACCCAUGUAGAUC | – | – | 0.0689 µM | 0.0571 µM
35 | UGCGUACAAGCGGACAUGAGGAUCACCCAUGUAGUCUUAUGCGAGGAUAUCGGGAAGGAGGAUUCCGAGAAGGUGCGGUGAGCC | 0.0175 µM | 0.0152 µM | – | –
36 | AAGAAGUCAGGAUAUGCAUGGCGGGACUUGCGUCGUGGCGUGCAGAAGGGACAUGAGGAUCACCCAUGUAAAGU | – | – | 0.049 µM | 0.0454 µM
37 | AAGAGCGAUUCUCCCUUCCUACAUGAGGAUCACCCAUGUACGAGAAGGCGCCGCGUAUACAACGGUGAGGAUAUCGUGCGUUAC | – | – | 0.00445 µM | 0.00498 µM
38 | CACCGACCCUAUGUGUUCUAGACAUGAGGAUCACCCAUGUAUAGAAGGGUCUUCGCGAAACGCAGACAGGAUAUGUACAGGAGU | – | – | 0.00658 µM | 0.00989 µM
39 | GCUGCCGCUGCAGGAUAUCAGCACGUGUAGUGCUGAGAAGGGCACAUGAGGAUCACCCAUGUGAUCAAUUAAUAAGCGUGCAGC | – | – | 0.00686 µM | 0.0165 µM
40 | GGUUAUUGCAAGGAUAUGCUUUUUUUUGAUAUUGCAGAAGGUGCAACAUGAGGAUCACCCAUGUUGGAGGGAUU | – | – | 0.0307 µM | 0.0918 µM
41 | AACAAACAUGAGGAUCACCCAUGUCAGGAUAUGCAAACAACAAACAACAAACAACAAAGCAGAAGGGACAACAA | – | – | 0.0237 µM | 0.0302 µM
42 | GCAUGCAAGUAGAAGGUCGGAUAUUUUGAUAACGAAGGAUAUACAGAAUCAUAUCCACAUGAUAACAUGAGGAUCACCCAUGUA | – | – | 0.0147 µM | 0.0158 µM
43 | GGGCCCGGAGGAUAUACAAUGGGCCCGGGAAAUUGGGCCCUACAUGAGGAUCACCCAUGUAGAAGGUUGGGCCC | – | – | 0.0128 µM | 0.0136 µM
44 | AGUUUAUAUCGAGGAUAUAAGUCUAGGACAUGAGGAUCACCCAUGUAUGUCUUAGAAGGCGAUAUAAACAGCCUGUUACAGGCA | 0.0315 µM | 0.00704 µM | – | –
45 | ACAUGUUAUACAGGAUAUGUUAUACAAUAAUCAAUCAGUUAUUAUGAUUUUACAGAAGGGUAUACAUGAGGAUCACCCAUGUUA | – | – | 0.0315 µM | 0.0338 µM
46 | GAUGAGAGAGGAUAUACAUGAGGAUCACCCAUGUAAUUUUCGGACAUGGAAGCUGGAUGUAGAAGGCUCGCAUG | – | – | 0.02 µM | 0.0462 µM
47 | UGGUCCUAGGGAGGAUAUGGGAAGAUACAUGAGGAUCACCCAUGUUUAAGAAUGCCGAGAGGCAACUAGAAGGCCCUAGUACCU | 0.439 µM | 0.0206 µM | – | –
48 | AGAAAGAAGCAAGGAUAUUGUAAAAUUAAUGUACAAGAAGGUGCUGUUUAUGUCUCUUAACAUGAGGAUCACCCAUGUAUUGGU | 0.0686 µM | 0.0459 µM | – | –
49 | CCGACGAAAGUCGAACGAUGUAGCAGAAGGACAUGAGGAUCACCCAUGUCAGCUGUAACAGCCAUGUAGGAUAUGCUACAUCGU | – | – | 0.00428 µM | 0.00585 µM
50 | AGAAAACAUGAGGAUCACCCAUGUCAGGAUAUCCUGCGGCAAUACACGCCGCGUUGUCGGAGAAGGGACAGGGA | – | – | 0.039 µM | 0.102 µM
51 | GUUAUUUAUGUAGGAUAUGCGAGGCGAGCCUAAGCAGAAGGACAUGAGGAUCACCCAUGUAUUGCGGUUUGCGUUCAGAUCGCU | – | – | 0.0211 µM | 0.0378 µM
52 | AGUAUGCACGCAGGAUAUACAUGAGGAUCACCCAUGUGGAACAGUGUAGUACUAGUUGAUCCUCAGUAGAAGGGCGGUCGAAUA | – | – | 0.0442 µM | 0.0566 µM
53 | UUUGGGAGCACAGGAUAUGGCACCUCGAAGGCGCCAGAAGGGUGAUUCUGUUGGUGGCCACAUGAGGAUCACCCAUGUGCCUCC | 0.0295 µM | 0.0369 µM | – | –
54 | AAGUAGGGAGGAUAUACAUGGAUAUACAUUCAUGUGGACCUACAUGAGGAUCACCCAUGUAGAAGGCCCUAAUA | – | – | 0.0371 µM | 0.0435 µM
55 | CAGCGCUGUCGAGAGGAUAUGCGGUGAUGGACAUGAGGAUCACCCAUGUUAGCGACAGCAUCACGGCAGAAGGCUCUACCCGCUG | 0.0132 µM | 0.0128 µM | – | –
